Compound activity (PubChem)
This is a sample that favours compounds with a hit; in the whole collection about 2.3% have one here.
TRPC6 inhibitor: mouse TRPC6 channel inhibition; Q61143; HEK293-TRPC6, membrane potential dye, ACh-evoked depolarization; active compounds read low; B-score at 10 µM; actives 1.1% (n = 310,000); AID 2553;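 active means B-score under library mean minus 3 SD, initial fluorescence not abnormally high, positive integrated signal ratio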;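 further: B-score derived from integrated fluorescence ratio over the kinetic read; more negative B-score means stronger inhibition of depolarization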
Target sequence (Q61143 whole entry, looked up): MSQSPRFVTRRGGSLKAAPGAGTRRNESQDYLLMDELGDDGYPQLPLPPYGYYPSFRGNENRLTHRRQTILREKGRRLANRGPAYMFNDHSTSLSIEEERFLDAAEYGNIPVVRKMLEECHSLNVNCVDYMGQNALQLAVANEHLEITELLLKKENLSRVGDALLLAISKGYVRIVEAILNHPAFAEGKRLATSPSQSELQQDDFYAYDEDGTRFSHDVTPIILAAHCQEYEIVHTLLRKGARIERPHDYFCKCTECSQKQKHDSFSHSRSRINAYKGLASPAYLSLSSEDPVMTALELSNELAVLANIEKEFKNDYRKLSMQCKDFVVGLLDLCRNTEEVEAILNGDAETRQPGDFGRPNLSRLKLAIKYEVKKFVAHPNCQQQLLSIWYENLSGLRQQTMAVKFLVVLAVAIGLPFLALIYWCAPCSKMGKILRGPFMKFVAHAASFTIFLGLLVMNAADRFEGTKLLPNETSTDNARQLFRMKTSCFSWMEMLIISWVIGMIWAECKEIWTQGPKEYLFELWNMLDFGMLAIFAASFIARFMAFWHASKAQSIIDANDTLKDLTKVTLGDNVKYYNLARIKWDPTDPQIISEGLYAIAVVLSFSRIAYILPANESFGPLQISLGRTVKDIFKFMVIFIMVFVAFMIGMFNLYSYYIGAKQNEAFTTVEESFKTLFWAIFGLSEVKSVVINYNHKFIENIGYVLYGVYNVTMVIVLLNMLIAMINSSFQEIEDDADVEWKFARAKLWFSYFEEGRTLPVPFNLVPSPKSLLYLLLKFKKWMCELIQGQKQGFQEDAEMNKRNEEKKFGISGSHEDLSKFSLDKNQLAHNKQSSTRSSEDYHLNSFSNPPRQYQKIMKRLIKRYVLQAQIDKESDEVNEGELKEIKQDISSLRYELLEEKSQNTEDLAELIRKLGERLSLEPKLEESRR
TRPC6 act: activates the mouse TRPC6 cation channel. Q61143. B-score at 10 µM. AID 2550. actives 0.13% (n = 310,000). HEK293-TRPC6 membrane potential dye fluorescence; active compounds read high;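 active means B-score of the integrated fluorescence ratio above library mean plus 3 SD, and starting fluorescence ratio within library mean plus 5 SD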;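 further: higher score means more depolarization so channel activation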
TRPC4 inh: TRPC4 (mouse) channel inhibition; HEK293 TRPC4beta/mu-opioid, DAMGO-evoked Fluo4 calcium flux; active compounds read low; actives 0.39% (n = 300,000); B-score at 10 µM; AID 2247;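 active means B-score over 3 SD under the library average, no early fluorescence shift, positive overall ratio signal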
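Assay system: HEK293 cells with stable TRPC4beta plus mu-opioid receptor expression; Probe or stimulus: DAMGO in two steps, submaximal then maximal; Dosing: single-point compound dosing; Measured by: Fluo4 calcium-dye fluorescence, kinetic read; Read-out basis: B score from integrated Fluo4 fluorescence ratio.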
TRPC4 act: TRPC4 (mouse) channel activation | actives 0.49% (n = 310,000) | AID 2237 | B-score at 10 µM | HEK293 TRPC4beta/mu-opioid, Fluo4 calcium fluorescence; active compounds read high;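 active means B-score above 5 SD of library B-scores, and initial fluorescence ratio not above library mean plus 5 SD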;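 further: positive B-score marks a calcium rise read as TRPC4 activation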
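System – HEK293 cells stably co-expressing mouse TRPC4beta and mu-opioid receptor · Signal – Fluo4 calcium-sensitive dye fluorescence, kinetic, 1 Hz baseline · Benchmarks – buffer (low) and maximal DAMGO (high) · Read-out – B score of integrated fluorescence ratio per well · Incubation – dye loading 45 min room temperature, 110 s kinetic read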
TRPC4 PAM: allosterically enhances the mouse TRPC4 cation channel. HEK293 TRPC4beta/mu-opioid, DAMGO EC20, Fluo-4 Ca2+ flux; active compounds read high. AID 2227. actives 0.42% (n = 310,000). B-score at 10 µM. Q9QUQ5;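 active means B-score of calcium response area above 5 SD of library B-scores, with initial fluorescence ratio within 5 SD of library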;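 further: B-score of integrated fluorescence ratio over time as area under calcium response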
TRPC4 spec 2: mouse TRPC4 off-target activity of TRPC6 inhibitors, second screen; shares compounds with TRPC6 inhibitor; inhibition, % at 10 µM; HEK293 TRPC4/MOR, membrane potential dye fluorescence; channel activated by saturating DAMGO dose; actives 42% (n = 920);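 active means compounds whose fluorescence signal differed from control wells by over 3 SD, either direction, in both duplicate plates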
TRPC4 spec: selectivity of TRPC6 inhibitors: effect on mouse TRPC4 | shares compounds with TRPC6 inhibitor | HEK293 TRPC4/mu-opioid, membrane potential fluorescence | actives 61% (n = 920) | AID 2777 | activity change, negative = inhibition, % at 10 µM;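 active means rise or fall in signal beyond 3 SD of buffer-only wells in both replicate plates, either sign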;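 further: integrated kinetic ratio of fluorescence range over baseline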
HEK293 MPD ctr 2-1: second counter-screen for TRPC6 inhibitors: parental HEK293 cells; shares compounds with TRPC6 inhibitor; parental HEK293 membrane potential dye fluorescence; maximal acetylcholine challenge after compound addition; signal change vs control, % at 10 µM; actives 31% (n = 920); AID 2779;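 active means membrane potential signal moving either way by over 3 SD of the maximum-effect control, in both duplicate plates, meaning non-specific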
HEK293 MPD ctr-1: checks TRPC6 inhibitor effects in parental HEK293 cells. shares compounds with TRPC6 inhibitor. parental HEK293 membrane potential dye fluorescence. membrane potential signal change, % at 10 µM. actives 60% (n = 920). AID 2780;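 active means membrane potential signal shifting up or down by more than 3 SD of buffer-only wells, on both duplicate plates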
HEK293 MPD ctr-2: counter-screen for TRPC6 modulators: effect in parental HEK293 cells; actives 51% (n = 2,400); shares compounds with TRPC6 inhibitor; membrane potential signal change, % at 10 µM; AID 488924; membrane potential dye fluorescence;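 active means membrane potential signal moves up or down beyond 5 SD from buffer-only wells, on both duplicate plates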
HEK293 MPD ctr 2-2: second check of TRPC6 modulator effects in parental HEK293 cells; actives 14% (n = 2,400); inhibition, % at 10 µM; shares compounds with TRPC6 inhibitor; AID 488926; membrane potential dye fluorescence; after compound, maximal acetylcholine stimulation;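 active means membrane potential signal drops by more than 5 SD from the mean control signal, in both duplicate plates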;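 further: plate controls were acetylcholine ECmax control wells for no effect and buffer only wells for full effect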
TRPC4/MOR mod: selectivity of TRPC6 modulators against mouse TRPC4 | shares compounds with TRPC6 inhibitor | HEK293 TRPC4/mu-opioid, membrane potential fluorescence | AID 488927 | actives 69% (n = 2,400) | percent change from control (negative = decrease, positive = increase), % at 10 µM;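 active means membrane potential signal moved up or down beyond 5 SD of buffer control wells, in both duplicate plates, actives on both sides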;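 further: plate controls were assay buffer wells for no effect and DAMGO maximal-effect wells for full effect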
TRPC4 ctr inh 2: second check of whether TRPC6 modulators also affect mouse TRPC4. shares compounds with TRPC6 inhibitor. HEK293 TRPC4/mu-opioid, membrane potential dye fluorescence; stimulated with maximal-effect DAMGO. inhibition, % at 10 µM. actives 55% (n = 2,400);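 active means drop in membrane potential signal beyond 5 SD of the control wells in both duplicate plates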;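 further: TRPC4 counter screen for TRPC6 hits run under conditions tuned for TRPC6 not TRPC4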
TRPC6 inh conf: confirmation of mouse TRPC6 inhibitors; shares compounds with TRPC6 inhibitor; AID 488960; HEK293-TRPC6, membrane potential dye, ACh-evoked depolarization; inhibition, % at 10 µM; actives 43% (n = 3,300);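 active means fluorescence ratio falls more than 5 SD below the full-stimulation control mean, in both duplicate runs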;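 further: integrated fluorescence ratio of peak minus minimum over baseline after agonist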
TRPC6 act conf: confirmation of mouse TRPC6 activators. actives 11% (n = 2,800). activation, % at 10 µM. AID 488961. HEK293-TRPC6 membrane potential dye fluorescence, FDSS. shares compounds with TRPC6 inhibitor;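 active means ratio signal rise beyond 5 SD above unstimulated control wells' mean, seen in both duplicate runs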;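 further: plate controls were buffer EC0 wells for no effect and acetylcholine ECmax response for full effect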
* marks the source's active call; other numbers are inactive results; i = inactive; nt = no result shown.

SMILES | TRPC6 inhibitor | TRPC6 act | TRPC4 inh | TRPC4 act | TRPC4 PAM | HEK293 MPD ctr-2 | HEK293 MPD ctr 2-2 | TRPC4/MOR mod | TRPC4 ctr inh 2 | TRPC6 inh conf | TRPC6 act conf | others
Cc1ccc(-c2cc(-c3ccc(C)cc3)[n+](-c3ccccc3)c(-c3ccc(C)cc3)c2)cc1 | -8.7* | i | i | 82* | i | nt | nt | nt | nt | 101%* | i | TRPC4 spec 2=41%*;TRPC4 spec=3.5%*;HEK293 MPD ctr 2-1=i;HEK293 MPD ctr-1=6.0%*
O=c1c(C=Nc2cccnc2Cl)c(O)n(CCCCl)c(=O)n1C1CCCCC1 | i | i | i | i | i | nt | nt | nt | nt | nt | nt
CN1CC(C(=O)c2ccc(Cl)cc2)C(c2ccc(N(C)C)cc2)C1 (centres undefined) | -6.5* | i | i | i | i | i | i | i | 50%* | 50%* | i
CCOc1cc2c(cc1OCC)-n1cccc1C(c1cccc([N+](=O)[O-])c1)NC2 (centres undefined) | i | i | i | i | i | nt | nt | nt | nt | nt | nt
CCOC(=O)c1c(N)n(CCN2CCCCC2)c2nc3ccccc3nc12 | -5.9* | i | i | i | i | -135%* | i | -28%* | 56%* | 56%* | i
COc1ccc(-c2nc3ccc(C(=O)N4CCC5(CC4)OCCO5)cc3nc2-c2ccc(OC)cc2)cc1 | i | i | i | i | i | nt | nt | nt | nt | nt | nt
O=C1NC(=S)NC(=O)C1=Cc1ccc(Br)s1 | i | i | i | i | i | nt | nt | nt | nt | nt | nt
O=c1ccc2cc(O[C@@H]3O[C@@H](CO)[C@H](O)[C@@H](O)[C@@H]3O)c(O)cc2o1 | i | i | i | i | i | nt | nt | nt | nt | nt | nt
CCOc1ccccc1CN1C2CCC1CC(c1ccc(C)cc1)C2 (centres undefined) | i | 16* | i | i | i | 265%* | i | 69%* | 58%* | i | 108%*
CCOC(=O)C1CCN(C=C2C(=O)N(C)C(=S)N(C)C2=O)CC1 | -9.7* | i | i | i | i | nt | nt | nt | nt | i | i | TRPC4 spec 2=i;TRPC4 spec=i;HEK293 MPD ctr 2-1=i;HEK293 MPD ctr-1=i
NCCNc1ccc([N+](=O)[O-])c2cccnc12 | -5.2* | i | i | 70* | 10* | -232%* | i | -31%* | 50%* | 43%* | i
CN1CCc2nc3sc(C#N)c(N)c3c(-c3cccs3)c2C1 | -9.2* | i | i | i | i | -192%* | i | -32%* | 34%* | i | i
COc1cc(OC)c(OC)cc1CNCCc1cccc(F)c1 | i | i | i | i | i | nt | nt | nt | nt | nt | nt
Oc1ccccc1C1NCc2ccccc2-n2cccc21 (centres undefined) | i | i | i | i | i | nt | nt | nt | nt | nt | nt
O=c1[nH]c(=O)n(Cc2ccc(F)cc2)c(O)c1C=NCCCn1ccnc1 | i | i | i | i | i | nt | nt | nt | nt | nt | nt
CC1C(OC(=O)CCC(=O)NC(C)(C)CO)O[C@H]2OC3(C)CC[C@H]4[C@H](C)CCC1C24OO3 (some centres undefined) | i | i | i | i | i | nt | nt | nt | nt | nt | nt
FC(F)(F)c1ccccc1CCN1CCNCC1 | i | i | i | i | i | nt | nt | nt | nt | nt | nt
Cc1ccc(-c2cc(-c3ccccc3)cc(-c3ccccc3)[n+]2-c2ccccc2)cc1 | -9.6* | i | i | i | 33* | nt | nt | nt | nt | 96%* | i | TRPC4 spec 2=54%*;TRPC4 spec=14%*;HEK293 MPD ctr 2-1=i;HEK293 MPD ctr-1=8.2%*
Cn1c(O)c(/C=C/C=Nc2ccccc2)c(=O)n(C)c1=S | i | i | i | i | i | nt | nt | nt | nt | nt | nt
COc1cc(C[C@@H](C)N)c(OC)cc1I | -5.2* | i | i | i | i | i | i | i | 42%* | 42%* | i
CCN(CC)C(=O)c1ccc(NC(=O)Nc2ccccc2F)cc1 | i | i | i | i | i | nt | nt | nt | nt | nt | nt
OC1/C(=C/c2ccccc2C(F)(F)F)N2CCC1CC2 (centres undefined) | i | i | i | i | i | nt | nt | nt | nt | nt | nt
